In ChEMBL document CHEMBL4316644, “Eudesmane Glycosides from Ambrosia artemisiifolia (Common Ragweed) as Potential Neuroprotective Agents” (J Nat Prod, 2019):
Calls of active or inactive are those of the source. The rule behind the calls is not given here.

Columns and labels:
HT-22 [1] = assay: Neuroprotective against amyloid beta (42 residues)-induced cell death in mouse HT22 cells transfected with pEGFP-C1/Abeta42 assessed as increase in cell viability at 40 uM measured after 24 hrs by MTT assay; format: functional, cell-based
How it was run: (§1)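 HT22 cells seeded at 4000 cells/well for 2–3 h at 37 °C, 5% CO2, then transfected with 0.2 μg pEGFP-C1/Aβ42 plasmid by Lipofectamine 2000. After 10 h, compounds were added in medium, mostly at 40 μM, some at 5 μM or at 10, 20 and 40 μM. Incubation continued 24 h, then MTT (2 mg/mL) viability read-out. Mean ± SD, n = 3, versus untreated Aβ42-transfected cells.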

HT-22 [2] = assay: Neuroprotective against amyloid beta (42 residues)-induced cell death in mouse HT22 cells transfected with pEGFP-C1/Abeta42 assessed as decrease in fluorescence intensity at 40 uM measured after 24 hrs by flow cytometry
HT-22 [3] = assay: Neuroprotective against amyloid beta (42 residues)-induced cell death in mouse HT22 cells transfected with pEGFP-C1/Abeta42 assessed as increase in fluorescence intensity at 40 uM measured after 24 hrs by fluorescence microscopic analysis; format: functional, cell-based
How it was run: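 HT22 cells grown on glass coverslips, transfected with Aβ42 plasmid for 10 h. Medium then replaced with fresh medium containing 2% FBS, with or without compounds at 40 μM, for 24 h. Cells washed once with PBS. Fluorescence and bright-field images were captured by fluorescence microscopy to view GFP condensation.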

HT-22 [4] = assay: Neuroprotective against amyloid beta (42 residues)-induced cell death in mouse HT22 cells transfected with pEGFP-C1/Abeta42 assessed as increase in cell viability measured after 24 hrs by MTT assay; format: functional, cell-based; how it was run: as §1
HT-22 [5] = assay: Cytotoxicity against mouse HT22 cells assessed as reduction in cell viability at 40 uM measured after 24 hrs by MTT assay; format: cell-based; details: ht-22, 24 h
How it was run: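 Untransfected HT22 mouse hippocampal cells grown in DMEM with 10% FBS and penicillin/streptomycin, seeded at 4000 cells/well, then incubated 24 h. Compounds in DMSO, diluted in serum-free medium (final DMSO 0.1 to 0.2% v/v), applied for 24 h. MTT (2 mg/mL) added for 4 h in the dark, formazan dissolved in DMSO, absorbance read at 550 nm.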

HT-22 [6] = assay: Neuroprotective against amyloid beta (42 residues)-induced cell death in mouse HT22 cells transfected with pEGFP-C1/Abeta42 assessed as increase in cell viability up to 80 uM measured after 24 hrs by MTT assay; format: functional, cell-based

CC1=CC[C@H](O)[C@@]2(C)[C@@H](O)C[C@@H](C(C)C)[C@@H](O[C@@H]3O[C@H](CO)[C@@H](O)[C@H](O)[C@H]3O)[C@H]12
Activity (HT-22 [1]): Active | Activity (HT-22 [2]): Active | Activity (HT-22 [3]): Active | Activity (HT-22 [4]): Dose-dependent effect

CC1=CC[C@H](O)[C@@]2(C)[C@@H](OC(=O)C[C@](C)(O)CC(=O)O)C[C@@H](C(C)C)[C@@H](O[C@@H]3O[C@H](CO)[C@@H](O)[C@H](O)[C@H]3O)[C@H]12
Activity (HT-22 [1]): Active

C=C1CC[C@@H](O[C@@H]2O[C@H](CO)[C@@H](O)[C@H](O)[C@H]2O)[C@]2(C)CC[C@@H](C(C)C)[C@H](O)[C@@H]12
Activity (HT-22 [1]): Active

C=C1C(=O)O[C@@H]2C[C@@H](C)[C@@H]3C[C@@H](OC(C)=O)[C@H](OC(C)=O)[C@@]3(C)C[C@H]12
Activity (HT-22 [5]): Toxic

CC(=O)O[C@@H]1C[C@H]2[C@H](C)[C@H]3OC(=O)[C@@H](C)[C@H]3CC[C@]2(C)[C@H]1OC(C)=O
Activity (HT-22 [1]): Active

C=C(C(=O)O)[C@H]1C[C@]2(C)C(=O)CC[C@]23O[C@H]1C[C@@H]3C
Activity (HT-22 [1]): Active

C=C1CC[C@@H]2[C@](C)(CO)[C@H](O)CC[C@@]2(C)[C@@H]1C/C=C1/C(=O)OC[C@H]1O
Activity (HT-22 [6]): Active

CC1=CC[C@H](OC(=O)C[C@](C)(O)CC(=O)O)[C@@]2(C)[C@@H](O)C[C@@H](C(C)C)[C@@H](O[C@@H]3O[C@H](CO)[C@@H](O)[C@H](O)[C@H]3O)[C@H]12
Activity (HT-22 [1]): Active

C=C1C(=O)O[C@@H]2[C@H]3C(C)=CC[C@H]3[C@](C)(O)C[C@H](O)[C@@H]12 [CUMAMBRIN B]
Activity (HT-22 [5]): Toxic

CC1=CC[C@H](O[C@@H]2OC[C@@H](O)[C@H](O)[C@H]2O)[C@@]2(C)[C@@H](O)C[C@@H](C(C)C)[C@@H](O[C@@H]3O[C@H](CO)[C@@H](O)[C@H](O)[C@H]3O)[C@H]12
Activity (HT-22 [1]): Active | Activity (HT-22 [2]): Active | Activity (HT-22 [3]): Active | Activity (HT-22 [4]): Dose-dependent effect

O=C(/C=C/c1ccc(O)cc1)NCCCCN(CCCNC(=O)/C=C/c1ccc(O)cc1)C(=O)/C=C/c1ccc(O)cc1
Activity (HT-22 [1]): Active

CC(=O)OC[C@H]1O[C@@H](O[C@@H]2[C@H](C(C)C)C[C@H](OC(=O)C[C@](C)(O)CC(=O)O)[C@]3(C)[C@@H](O)CC=C(C)[C@@H]23)[C@H](O)[C@@H](O)[C@@H]1O
Activity (HT-22 [1]): Active
